# Measurements taken from ChEMBL document CHEMBL1240350, “In vitro activity of CEM-101 against Streptococcus pneumoniae and Streptococcus pyogenes with defined macrolide resistance mechanisms” (Antimicrob Agents Chemother, 2010).
# Legend:
# Streptococcus pyogenes [1] = assay: Antibacterial activity against macrolide-resistant Streptococcus pyogenes harboring erm(A) gene after overnight incubation by agar dilution method; format: functional
# Procedure, shortened: (§1)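 Agar dilution MICs on Mueller-Hinton agar with 5% sheep blood. Inoculum 10^4 CFU/spot, incubated overnight at 35°C in ambient air. Clinical S. pneumoniae or group A streptococcal isolates; resistance genotypes (erm(B), erm(A), mef(A)/mef(E)) were assigned by PCR. S. pneumoniae ATCC 49619 served as QC strain in each run. Range, MIC50 and MIC90 reported per phenotype group.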
# Streptococcus pneumoniae [2] = assay: Antibacterial activity against macrolide-susceptible Streptococcus pneumoniae 7127 harboring S20N mutation in L4 ribosomal protein and A105V mutation in L22 ribosomal protein after 15 passages and 10 compound-free subculturing by retest method; format: functional
# Streptococcus pneumoniae [3] = assay: Antibacterial activity against macrolide-resistant Streptococcus pneumoniae 3009 harboring mutation in 23S rRNA after 20 passages and 10 compound-free subculturing by retest method; format: functional
# Streptococcus pneumoniae [4] = assay: Antibacterial activity against macrolide-susceptible Streptococcus pneumoniae 7127 harboring S20N mutation in L4 ribosomal protein and A105V mutation in L22 ribosomal protein after overnight incubation by agar dilution method; format: functional
# Streptococcus pneumoniae [5] = assay: Antibacterial activity against macrolide-resistant Streptococcus pneumoniae 2686 harboring mutation in L4 ribosomal protein after 25 passages and 10 compound-free subculturing by retest method; format: functional
# Streptococcus pyogenes [6] = assay: Antibacterial activity against macrolide-resistant Streptococcus pyogenes 2011 harboring mef(A) gene after 50 passages following overnight incubation by agar dilution method
# Streptococcus pneumoniae [7] = assay: Antibacterial activity against macrolide-resistant Streptococcus pneumoniae harboring mef(A) gene after overnight incubation by agar dilution method; format: functional; procedure, shortened: as §1
# Streptococcus pyogenes [8] = assay: Antibacterial activity against macrolide-resistant Streptococcus pyogenes 2094 harboring erm(A) gene after 43 passages and 10 compound-free subculturing by retest method
# Streptococcus pneumoniae [9] = assay: Antibacterial activity against macrolide-susceptible Streptococcus pneumoniae 1077 after 49 passages and 10 compound-free subculturing by retest method; format: functional
# Streptococcus pyogenes [10] = assay: Antibacterial activity against macrolide-susceptible Streptococcus pyogenes 2132 after overnight incubation by agar dilution method
# Streptococcus pneumoniae [11] = assay: Antibacterial activity against macrolide-susceptible Streptococcus pneumoniae 7127 harboring S20N mutation in L4 ribosomal protein and A105V mutation in L22 ribosomal protein after 43 passages and 10 compound-free subculturing by retest method; format: functional
# Streptococcus pyogenes [12] = assay: Antibacterial activity against macrolide-resistant Streptococcus pyogenes harboring mef(A) gene after overnight incubation by agar dilution method; format: functional; procedure, shortened: as §1
# Streptococcus pneumoniae [13] = assay: Antibacterial activity against macrolide-resistant Streptococcus pneumoniae harboring mutation in L4 ribosomal protein after overnight incubation by agar dilution method; format: functional; procedure, shortened: as §1
# Streptococcus pyogenes [14] = assay: Antibacterial activity against macrolide-resistant Streptococcus pyogenes 237 harboring mutation in L4 ribosomal protein after 20 passages and 10 compound-free subculturing by retest method
# Streptococcus pneumoniae [15] = assay: Antibacterial activity against macrolide-resistant Streptococcus pneumoniae 1635 harboring erm(A) gene after 32 passages and 10 compound-free subculturing by retest method; format: functional
# Procedure, shortened: (§2)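 Multistep selection by daily serial passage in subinhibitory drug concentrations. Medium was cation-adjusted Mueller-Hinton broth plus 5% lysed horse blood. Each day the next inoculum came from the tube 1–2 dilutions below the MIC whose turbidity matched the growth control, for up to 50 days. Clone MICs by CLSI macrodilution; identity to the parent confirmed by SmaI PFGE.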
# Streptococcus pneumoniae [16] = assay: Antibacterial activity against macrolide-resistant Streptococcus pneumoniae 3665 harboring mef(A) gene after overnight incubation by agar dilution method; format: functional
# Streptococcus pyogenes [17] = assay: Antibacterial activity against Streptococcus pyogenes harboring mutation in L4 ribosomal protein after overnight incubation by agar dilution method; format: functional
# Procedure, shortened: (§3)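 Clinical isolates collected 1998–2008, with macrolide-resistance genes confirmed by PCR. MICs by agar dilution on Mueller-Hinton agar with 5% sheep blood. Inoculum 10^4 CFU/spot, incubated overnight at 35°C in ambient air. S. pneumoniae ATCC 49619 was the quality-control strain in every run.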
# Streptococcus pyogenes [18] = assay: Antibacterial activity against macrolide-resistant Streptococcus pyogenes 237 harboring mutation in L4 ribosomal protein after 43 passages and 10 compound-free subculturing by retest method
# Streptococcus pneumoniae [19] = assay: Antibacterial activity against macrolide-resistant Streptococcus pneumoniae harboring erm(B) gene after overnight incubation by agar dilution method; format: functional; procedure, shortened: as §1
# Streptococcus pneumoniae [20] = assay: Antibacterial activity against Streptococcus pneumoniae harboring mef(A) gene after overnight incubation by agar dilution method; format: functional; procedure, shortened: as §3
# Streptococcus pneumoniae [21] = assay: Antibacterial activity against macrolide-susceptible Streptococcus pneumoniae 1077 after 43 passages and 10 compound-free subculturing by retest method; format: functional
# Streptococcus pyogenes [22] = assay: Antibacterial activity against Streptococcus pyogenes harboring mef(A) gene after overnight incubation by agar dilution method; format: functional; procedure, shortened: as §3
# Streptococcus pyogenes [23] = assay: Antibacterial activity against macrolide-resistant Streptococcus pyogenes 2011 harboring mef(A) gene after 35 passages and 10 compound-free subculturing by retest method
# Streptococcus pyogenes [24] = assay: Antibacterial activity against macrolide-resistant Streptococcus pyogenes 2094 harboring erm(A) gene after 6 passages and 10 compound-free subculturing by retest method
# Streptococcus pyogenes [25] = assay: Antibacterial activity against Streptococcus pyogenes harboring erm(B) gene after overnight incubation by agar dilution method; format: functional; procedure, shortened: as §3
# Streptococcus pyogenes [26] = assay: Antibacterial activity against macrolide-susceptible Streptococcus pyogenes 2132 after 28 passages and 10 compound-free subculturing by retest method
# Streptococcus pyogenes [27] = assay: Antibacterial activity against macrolide-resistant Streptococcus pyogenes 237 harboring mutation in L4 ribosomal protein after overnight incubation by agar dilution method
# Streptococcus pneumoniae [28] = assay: Antibacterial activity against macrolide-susceptible Streptococcus pneumoniae 1077 after overnight incubation by agar dilution method; format: functional
# Streptococcus pneumoniae [29] = assay: Antibacterial activity against macrolide-susceptible Streptococcus pneumoniae after overnight incubation by agar dilution method; format: functional; procedure, shortened: as §1
# Streptococcus pneumoniae [30] = assay: Antibacterial activity against macrolide-resistant Streptococcus pneumoniae 3009 harboring mutation in 23S rRNA after overnight incubation by agar dilution method; format: functional
# Streptococcus pneumoniae [31] = assay: Antibacterial activity against macrolide-resistant Streptococcus pneumoniae 1635 harboring erm(A) gene after 49 passages and 10 compound-free subculturing by retest method; format: functional; procedure, shortened: as §2
# Streptococcus pneumoniae [32] = assay: Antibacterial activity against Streptococcus pneumoniae harboring erm(B) gene after overnight incubation by agar dilution method; format: functional; procedure, shortened: as §3
# Streptococcus pneumoniae [33] = assay: Antibacterial activity against macrolide-resistant Streptococcus pneumoniae harboring erm(B) and mef(A) gene after overnight incubation by agar dilution method; format: functional; procedure, shortened: as §1
compound,measurement,setting,value
CC[C@H]1OC(=O)[C@H](C)C(=O)[C@H](C)[C@@H](O[C@@H]2O[C@H](C)C[C@H](N(C)C)[C@H]2O)[C@](C)(OC)C[C@@H](C)C(=O)[C@H](C)[C@H]2N(CCCCn3cnc(-c4cccnc4)c3)C(=O)O[C@]12C [TELITHROMYCIN],MIC50,Streptococcus pyogenes [1],0.06 µg/mL
same,MIC90,Streptococcus pyogenes [1],0.125 µg/mL
same,MIC,Streptococcus pneumoniae [2],0.008 µg/mL
same,MIC,Streptococcus pneumoniae [3],0.06 µg/mL
same,MIC,Streptococcus pneumoniae [4],0.008 µg/mL
same,MIC,Streptococcus pneumoniae [5],0.5 µg/mL
same,MIC,Streptococcus pyogenes [6],1 µg/mL
same,MIC50,Streptococcus pneumoniae [7],0.125 µg/mL
same,MIC90,Streptococcus pneumoniae [7],0.25 µg/mL
same,MIC,Streptococcus pyogenes [8],0.5 µg/mL
same,MIC,Streptococcus pneumoniae [9],0.06 µg/mL
same,MIC,Streptococcus pyogenes [10],0.008 µg/mL
same,MIC,Streptococcus pneumoniae [11],0.008 µg/mL
same,MIC50,Streptococcus pyogenes [12],0.5 µg/mL
same,MIC90,Streptococcus pyogenes [12],1 µg/mL
same,MIC50,Streptococcus pneumoniae [13],0.125 µg/mL
same,MIC90,Streptococcus pneumoniae [13],0.25 µg/mL
same,MIC,Streptococcus pyogenes [14],1 µg/mL
same,MIC,Streptococcus pneumoniae [15],0.03 µg/mL
same,MIC,Streptococcus pneumoniae [16],0.125 µg/mL
same,MIC,Streptococcus pyogenes [17],0.06 µg/mL
same,MIC,Streptococcus pyogenes [18],0.06 µg/mL
same,MIC50,Streptococcus pneumoniae [19],0.06 µg/mL
same,MIC90,Streptococcus pneumoniae [19],1 µg/mL
same,MIC50,Streptococcus pneumoniae [20],0.125 µg/mL
same,MIC90,Streptococcus pneumoniae [20],0.25 µg/mL
same,MIC,Streptococcus pneumoniae [21],0.06 µg/mL
same,MIC50,Streptococcus pyogenes [22],0.5 µg/mL
same,MIC90,Streptococcus pyogenes [22],1 µg/mL
same,MIC,Streptococcus pyogenes [23],0.25 µg/mL
same,MIC,Streptococcus pyogenes [24],0.03 µg/mL
same,MIC50,Streptococcus pyogenes [25],8 µg/mL
same,MIC90,Streptococcus pyogenes [25],16 µg/mL
same,MIC,Streptococcus pyogenes [26],0.03 µg/mL
same,MIC,Streptococcus pyogenes [27],0.06 µg/mL
same,MIC,Streptococcus pneumoniae [28],0.004 µg/mL
same,MIC50,Streptococcus pneumoniae [29],0.03 µg/mL
same,MIC90,Streptococcus pneumoniae [29],0.03 µg/mL
same,MIC,Streptococcus pneumoniae [30],0.016 µg/mL
same,MIC,Streptococcus pneumoniae [31],0.016 µg/mL
same,MIC50,Streptococcus pneumoniae [32],0.06 µg/mL
same,MIC90,Streptococcus pneumoniae [32],1 µg/mL
same,MIC50,Streptococcus pneumoniae [33],0.5 µg/mL
same,MIC90,Streptococcus pneumoniae [33],1 µg/mL
